These results are taken from PubChem BioAssay AID2632 (Broad Institute, 2010).

The experiment relates to T. cruzi in NIH3T3, immunofluorescence replication, 4 d. In words: amastigote replication in infected NIH3T3 cells – imaging, immunofluorescence, NIH3T3 host cells, mechanism study for T. cruzi infection inhibitor project, late-stage follow-up (AID 2632). The settings on record: hits give low values. Summed up: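 test system = T. cruzi-infected NIH3T3 cells | probe or stimulus = trypomastigotes, MOI 100:1 | compound dosing = one dose, 10× IC50 | schedule = 2 h parasite infection, then 4-day compound exposure | technique = anti-T. cruzi antibody and DAPI fluorescence imaging | measure = percent of 50 infected cells holding more than 4 amastigotes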

Consider `COc1ccccc1/C=C/C(=O)OCCCN(C)C`, for which the percent infected cells with replication (at 7.93 µM) was 6%.

Regarding `O=C(Cc1cn(Cc2cccc(Cl)c2)c2ccccc12)N1CCCCCC1`, the percent infected cells with replication (at 17.5 µM) is 2%.

`CC(C)c1cccc(OCCCCN(C)C)c1`: the percent infected cells with replication (at 5.87 µM) was 0%.

Take `CCCn1ncc(CN2CCCC(C(=O)c3cccc(OC(C)C)c3)C2)c1C` (configuration not stated): the percent infected cells with replication (at 0.54 µM) was 4%.

For `CC(=O)c1cccc(CN2CCCC(CCC(=O)NCc3ccc(F)c(F)c3)C2)c1` (configuration not stated), the percent infected cells with replication (at 0.7 µM) is 8%.

For the molecule `CCOc1ccc2oc(=O)cc(CN3CCN(Cc4ccccc4)CC3)c2c1`, the percent infected cells with replication (at 2.16 µM) is 0%.

In the case of `COc1ccc(CCN(C)C(=O)C2CCCN(Cc3ccc(OC)c(OC)c3)C2)cc1OC` (configuration not stated), the percent infected cells with replication (at 1 µM) is 6%.

Turning to `CC(C)=CCCC(C)CN(C)CCc1ccccn1` (configuration not stated), where the note is “at 0.83 µM”, the percent infected cells with replication is 2%.

For `O=S(=O)(NCC(c1cccnc1)N1CCN(c2ccc(F)cc2)CC1)c1ccccc1` (configuration not stated), for the setting “at 0.66 µM”, the percent infected cells with replication is 0%.

As to `CC(C)(C)OC(=O)N/N=C\c1ccc([N+](=O)[O-])s1`, for the setting “at 27 µM”, the percent infected cells with replication is 2%.

Take `CN(Cc1ccccc1)C(=O)C1CCCN(Cc2cccc(Cl)c2)C1` (configuration not stated): under “at 1.1 µM”, the percent infected cells with replication is 0%.

Take `CCc1ccc2nc(N(CCN(C)C)C(=O)c3ccc4ncsc4c3)sc2c1`: the percent infected cells with replication (at 0.87 µM) is 2%.

With `CC(C)Oc1cccc(C(=O)C2CCCN(Cc3cnn(C(C)C)c3)C2)c1` (configuration not stated), under “at 0.38 µM”, the percent infected cells with replication is 0%.

As for `Cc1ccc(NC(=O)CCC(=O)N/N=C/c2ccc([N+](=O)[O-])o2)cc1C`, under “at 0.16 µM”, the percent infected cells with replication is 0%.

Consider `CC1CCCN(C(=O)Cc2cn(Cc3cccc(Cl)c3)c3ccccc23)C1` (configuration not stated), for which the percent infected cells with replication (at 17.9 µM) was 0%.

For `CC(C)Oc1cccc(C(=O)C2CCCN(Cc3cnc(N4CCCC4)s3)C2)c1` (configuration not stated), where the note is “at 1.4 µM”, the percent infected cells with replication is 2%.

As for `COc1cc(C(=O)NCCC(C)C)ccc1OCc1ccc(Cl)cc1Cl`, the percent infected cells with replication (at 13 µM) is 0%.

For the molecule `Cc1ccccc1OCCCCCn1ccnc1`, the percent infected cells with replication (at 5.3 µM) was 4%.

`COC(=O)N/N=C/c1ccc([N+](=O)[O-])o1`: under “at 4.69 µM”, the percent infected cells with replication was 8%.

Turning to `CSc1ccc(CN2CCCC(CNC(=O)c3ccc(F)cc3)C2)cc1` (configuration not stated), where the note is “at 1.2 µM”, the percent infected cells with replication is 6%.

For `CCn1ncc(CN2CCCC(C(=O)c3cccc(OC(C)C)c3)C2)c1C` (configuration not stated), where the note is “at 0.32 µM”, the percent infected cells with replication was 2%.

`O=C(CNc1cccc2ccccc12)N/N=C/c1ccc([N+](=O)[O-])o1`: the percent infected cells with replication (at 0.64 µM) is 6%.

For the molecule `CC1CC(C)CN(CCOCCSc2ccccc2)C1` (configuration not stated), the percent infected cells with replication (at 0.89 µM) was 2%.

For the molecule `OC(COc1ccc2ccccc2c1Br)Cn1ccnc1` (configuration not stated), for the setting “at 5.01 µM”, the percent infected cells with replication was 2%.

Consider `COCc1cc(CN2CCCC(CNC(=O)c3ccc(F)cc3)C2)ccc1OC` (configuration not stated), for which the percent infected cells with replication (at 1.18 µM) is 0%.

Regarding `Fc1ccc(CCNCc2ccc(Cl)c(Cl)c2)cc1`, for the setting “at 1.22 µM”, the percent infected cells with replication was 0%.

Turning to `O=C(NCC1CCCN(Cc2cccc(C(F)(F)F)c2)C1)c1ccc(F)cc1` (configuration not stated), the percent infected cells with replication (at 1.11 µM) is 2%.
